Experimental data published in ChEMBL document CHEMBL1149790, “Synthesis of some novel thiourea derivatives obtained from 5-[(4-aminophenoxy)methyl]-4-alkyl/aryl-2,4-dihydro-3H-1,2,4-triazole-3-thiones and evaluation as antiviral/anti-HIV and anti-tuberculosis agents” (Eur J Med Chem, 2008).
In brackets after ≈: the same amount, converted by molar mass.

Key:
Vero = assay: Cytotoxicity against african green monkey Vero cells; assay type: cell-based; conditions: chlorocebus sabaeus
Outline: (§1)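 Uninfected cell cultures exposed to test compounds alongside antiviral assays; minimum cytotoxic concentration (MCC) = concentration causing a microscopically detectable alteration of cell morphology.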

[1] = Cytotoxicity against human MT4 cells by MTT assay; assay type: cell-based
Outline: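 Mock-infected MT-4 cells (6 × 10⁵ cells/ml) with serial five-fold compound dilutions in triplicate; MTT reduction read at 540 and 690 nm after 5 days, median OD of three wells; CC50 = concentration reducing OD540 of mock-infected control by 50%.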

Human alphaherpesvirus 1 [2] = assay: Antiviral activity against HSV1 KOS in human E6SM cells assessed as reduction of virus-induced cytopathogenicity; assay type: functional; conditions: Human alphaherpesvirus 1, KOS
Outline: (§2)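 Confluent cell monolayers (E6SM, HEL, HeLa or Vero, per line) inoculated with 100 CCID50 virus; 1 h adsorption, residual virus removed, then incubated with compound at 400, 200, 100 … µg/ml. Cytopathicity scored once complete in untreated virus controls; MIC = concentration inhibiting virus-induced cytopathicity.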

Coxsackievirus B4 [3] = assay: Antiviral activity against Coxsackie virus B4 in african green monkey Vero cells assessed as reduction of virus-induced cytopathogenicity; assay type: functional; conditions: Enterovirus B; outline: as §2
Human alphaherpesvirus 1 [4] = assay: Antiviral activity against thymidine kinase deficient and acyclovir resistant HSV1 KOS in human E6SM cells assessed as reduction of virus-induced cytopathogenicity; assay type: functional; conditions: Human alphaherpesvirus 1, KOS; outline: as §2
[5] = system: Vesicular stomatitis virus; assay: Antiviral activity against in Vesicular stomatitis virus in human E6SM cells assessed as reduction of virus-induced cytopathogenicity; assay type: functional; outline: as §2
[6] = system: Respiratory syncytial virus; assay: Antiviral activity against respiratory syncytial virus in human HeLa cells assessed as inhibition of virus-induced cytopathogenicity; assay type: functional; outline: as §2
Sindbis virus = assay: Antiviral activity against Sindbis virus in african green monkey Vero cells assessed as reduction of virus-induced cytopathogenicity; assay type: functional; outline: as §2
[7] = system: Human immunodeficiency virus 1; assay: Antiviral activity against HIV1 3B in human MT4 cells assessed as protection against virus-induced cytopathogenicity by MTT assay; assay type: functional, organism-based; design: Activity: concentration or dose not given beside the values; conditions: for IC50: Human immunodeficiency virus 1, 3B, MT4
Outline: (§3)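 MT-4 cells at 6 × 10⁵ cells/ml infected with HIV-1 IIIB or HIV-2 ROD at 100–300 CCID50; compounds in serial five-fold dilutions, triplicate mock- and virus-infected wells. MTT viability read at 540 and 690 nm after 5 days, median OD of three wells; EC50 = 50% protection from viral cytopathic effect.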

[8] = Cytotoxicity against human HEL cells assessed as alteration of cell morphology; assay type: cell-based; outline: as §1
Human alphaherpesvirus 1 [9] = assay: Antiviral activity against HSV1 KOS in human HEL cells assessed as reduction of virus-induced cytopathogenicity; assay type: functional; conditions: Human alphaherpesvirus 1, KOS; outline: as §2
Punta Toro virus = assay: Antiviral activity against Punta Toro virus in african green monkey Vero cells assessed as reduction of virus-induced cytopathogenicity; assay type: functional; outline: as §2
[10] = Cytotoxicity against human E6SM cells; assay type: cell-based; conditions: E6SM cells; outline: as §1
[11] = system: Human immunodeficiency virus 2; assay: Antiviral activity against HIV2 ROD in human MT4 cells assessed as protection against virus-induced cytopathogenicity by MTT assay; assay type: functional, organism-based; design: Activity: concentration or dose not given beside the values; conditions: for IC50: Human immunodeficiency virus 2, ROD, MT4; outline: as §3
Human alphaherpesvirus 2 [12] = assay: Antiviral activity against HSV2 G in human HEL cells assessed as reduction of virus-induced cytopathogenicity; assay type: functional; conditions: Human alphaherpesvirus 2, G; outline: as §2
[13] = system: Vesicular stomatitis virus; assay: Antiviral activity against in Vesicular stomatitis virus in human HEL cells assessed as reduction of virus-induced cytopathogenicity; assay type: functional; outline: as §2
[14] = system: Vesicular stomatitis virus; assay: Antiviral activity against vesicular stomatitis virus in human HeLa cells assessed as inhibition of virus-induced cytopathogenicity; assay type: functional; outline: as §2
Human respirovirus 3 = assay: Antiviral activity against Parainfluenza 3 virus in african green monkey Vero cells assessed as reduction of virus-induced cytopathogenicity; assay type: functional; outline: as §2
Human alphaherpesvirus 2 [15] = assay: Antiviral activity against HSV2 G in human E6SM cells assessed as reduction of virus-induced cytopathogenicity; assay type: functional; conditions: Human alphaherpesvirus 2, G; outline: as §2
Coxsackievirus B4 [16] = assay: Antiviral activity against Coxsackie virus B4 in human HeLa cells assessed as inhibition of virus-induced cytopathogenicity; assay type: functional; conditions: Enterovirus B; outline: as §2
Human alphaherpesvirus 1 [17] = assay: Antiviral activity against thymidine kinase deficient and acyclovir resistant HSV1 KOS in human HEL cells assessed as reduction of virus-induced cytopathogenicity; assay type: functional; conditions: Human alphaherpesvirus 1, KOS; outline: as §2
[18] = system: Mammalian orthoreovirus 1; assay: Antiviral activity against Reo virus 1 in african green monkey Vero cells assessed as reduction of virus-induced cytopathogenicity; assay type: functional; outline: as §2
[19] = Cytotoxicity against human HeLa cells; assay type: cell-based; outline: as §1

SMILES | Activity (Vero) | MIC (Human alphaherpesvirus 1 [2]) [µg/mL] | MIC (Coxsackievirus B4 [3]) [µg/mL] | MIC (Human alphaherpesvirus 1 [4]) [µg/mL] | MIC [5] [µg/mL] | MIC [6] [µg/mL] | MIC (Sindbis virus) [µg/mL] | MCC [8] [µg/mL] | MIC (Human alphaherpesvirus 1 [9]) [µg/mL] | MIC (Punta Toro virus) [µg/mL] | MCC [10] [µg/mL] | MIC (Human alphaherpesvirus 2 [12]) [µg/mL] | MIC [13] [µg/mL] | MIC [14] [µg/mL] | MIC (Human respirovirus 3) [µg/mL] | MIC (Human alphaherpesvirus 2 [15]) [µg/mL] | MIC (Coxsackievirus B4 [16]) [µg/mL] | MIC (Human alphaherpesvirus 1 [17]) [µg/mL] | MIC [18] [µg/mL] | MCC [19] [µg/mL] | also measured
CCCCCCNC(=S)Nc1ccc(-c2n[nH]c(=S)n2-c2ccccc2)cc1 | 400 µg/mL | > 16 | > 80 | > 16 | > 16 | > 80 | > 80 | ≥ 16 | > 16 | > 80 | ≥ 16 | > 16 | > 16 | > 80 | > 80 | > 16 | > 80 | > 16 | > 80 | 400 | CC50 [1]: 3.99 µg/mL (≈ 9.69 µM); Activity [7]: 16%; IC50 [7]: > 3.99 µg/mL; Activity [11]: 3%; IC50 [11]: > 3.99 µg/mL
CNC(=S)Nc1ccc(-c2n[nH]c(=S)n2C)cc1 | 400 µg/mL | 240 (≈ 859 µM) | > 80 | > 80 | > 80 | > 80 | > 80 | 400 | 240 (≈ 859 µM) | > 80 | 400 | 240 (≈ 859 µM) | > 80 | > 80 | > 80 | 240 (≈ 859 µM) | > 80 | > 80 | > 80 | 400 | CC50 [1]: 80.3 µg/mL (≈ 287 µM); Activity [7]: 1%; IC50 [7]: > 80.3 µg/mL; Activity [11]: 0%; IC50 [11]: > 80.3 µg/mL
S=C(Nc1ccc(Cl)cc1)Nc1ccc(-c2n[nH]c(=S)n2-c2ccccc2)cc1 | >= 16 ug ml-1 | > 16 | > 16 | > 16 | > 16 | > 16 | > 16 | ≥ 16 | > 16 | > 16 | ≥ 16 | > 16 | > 16 | > 16 | > 16 | > 16 | > 16 | > 16 | > 16 | 80 | CC50 [1]: 10.3 µg/mL (≈ 23.5 µM); Activity [7]: 4.5%; IC50 [7]: > 10.3 µg/mL; Activity [11]: 31%; IC50 [11]: > 10.3 µg/mL
C=CCNC(=S)Nc1ccc(-c2n[nH]c(=S)n2CC=C)cc1 | >= 80 ug ml-1 | > 80 | > 80 | 240 (≈ 724 µM) | > 80 | > 80 | > 80 | ≥ 80 | > 80 | > 80 | ≥ 80 | > 80 | > 80 | > 80 | > 80 | > 80 | > 80 | 240 (≈ 724 µM) | > 80 | 400 | CC50 [1]: 65.4 µg/mL (≈ 197 µM); Activity [7]: 6.5%; IC50 [7]: > 65.4 µg/mL; Activity [11]: 0%; IC50 [11]: > 65.4 µg/mL
Cn1c(-c2ccc(NC(=S)Nc3ccccc3)cc2)n[nH]c1=S | 400 µg/mL | > 80 | > 80 | 48 (≈ 141 µM) | > 80 | > 16 | > 80 | 400 | > 80 | > 80 | 400 | > 80 | > 80 | > 16 | > 80 | > 80 | > 16 | 48 (≈ 141 µM) | > 80 | 80 | CC50 [1]: 42.8 µg/mL (≈ 125 µM); Activity [7]: 35%; IC50 [7]: > 42.8 µg/mL; Activity [11]: 10%; IC50 [11]: > 42.8 µg/mL
Nc1ncnc2c1ncn2C[C@H](O)CO [(S)-DHPA] | > 400 µg/mL |  | > 400 |  |  | > 400 | > 400 |  |  | > 400 |  |  |  | > 400 | > 400 |  | > 400 |  | > 400 | > 400 | 
CCNC(=S)Nc1ccc(-c2n[nH]c(=S)n2C)cc1 | 400 µg/mL | 240 (≈ 818 µM) | > 80 | 240 (≈ 818 µM) | > 400 | > 80 | > 80 | ≥ 400 | 240 (≈ 818 µM) | > 80 | ≥ 400 | 240 (≈ 818 µM) | > 400 | > 80 | > 80 | 240 (≈ 818 µM) | > 80 | 240 (≈ 818 µM) | > 80 | 400 | CC50 [1]: 82.4 µg/mL (≈ 281 µM); Activity [7]: 3%; IC50 [7]: > 82.4 µg/mL; Activity [11]: 0%; IC50 [11]: > 82.4 µg/mL
NC(=O)c1ncn([C@@H]2O[C@H](CO)[C@@H](O)[C@H]2O)n1 [RIBAVIRIN] | > 400 µg/mL | 9.6 (≈ 39.3 µM) | > 400 | 48 (≈ 197 µM) | 240 (≈ 983 µM) | 9.6 (≈ 39.3 µM) | 240 (≈ 983 µM) | > 400 | 9.6 (≈ 39.3 µM) | 48 (≈ 197 µM) | > 400 | 48 (≈ 197 µM) | 240 (≈ 983 µM) | 48 (≈ 197 µM) | 48 (≈ 197 µM) | 48 (≈ 197 µM) | 240 (≈ 983 µM) | 48 (≈ 197 µM) | 48 (≈ 197 µM) | > 400 | 
